Bioassay records: PubChem, Broad Institute
The full list was thinned out, with hits kept by preference.
T cruzi HTS: inhibitors of intracellular Trypanosoma cruzi, primary screen, cell-based, plate reader, single point, set 2 | activity score (inhibition), % at 5.01 µM | intracellular Trypanosoma cruzi in host cells | 22,000 compounds, 4.9% hits; in the data active = activity score above about 55%;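 also: parasites and compound incubated about four days before reading; 0% = median of neutral control wells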
INS-1E ATP HTS: protection of INS-1E cells from cytokine death, primary screen, ATP luminescence, single point. 20,000 compounds, 0.1% hits. INS-1E cytokine-induced death, 48 h; normalised: neutral wells 0, positive control 100. protection from cytokine-induced ATP loss, % at 10 µM;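 active = mean replicate protection from cytokine-induced ATP loss at least 50% and at least 75% of replicates each reaching 50%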
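Test system: INS-1E rat cells | Quantity: 8000 cells per well | Medium: Phenol-red-free RPMI with 5% fetal bovine serum | Reagent: Cytokine cocktail of IFN-γ, TNF-α and IL-1β | Doses: One compound concentration, pin transfer | Timing: 48 h co-treatment, 10 min post-lysis read | Technique: Luminescent ATP assay (CellTiter-Glo)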
A1 apoptosis 2: A1 inhibitors via caspase activation, primary screen, cell-based, luminescence, HTS, two replicates; MEF A1-2A-BIM cells, caspase-Glo luminescence, 3 h; percent of clofoctol response, DMSO zero; AID 2465, 2010; caspase activation, % (no concentration beside the values); 24,000 tested, under 10 active; in the data active = caspase activation above about 5.9%
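Evaluation: Caspase-3/7 activity from luminescence increase | Assay system: A1-2A-BIM mouse embryonic fibroblasts | Quantity: 2500 MEF cells/well | Medium: RPMI-1640 plus 10% FBS | Detection: Caspase-Glo 3/7 luminescence, 1 h at room temperature | Dosing: 50 nL compound per well, pinned | Timing: Cells settled overnight, compound exposure 3 h at 37 °C, 5% CO2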
Starred values were filed as active, the others as inactive; x = no result shown.

SMILES	T cruzi HTS	INS-1E ATP HTS	A1 apoptosis 2
C[C@H](CO)N1C[C@H](C)[C@H](CN(C)Cc2ccc(-c3ccccc3)cc2)Oc2c(NC(=O)NC3CCCCC3)cccc2C1=O	69*	-61	0
C[C@@H]1CCCCO[C@H](CN(C)Cc2ccc(Cl)c(Cl)c2)[C@@H](C)CN([C@@H](C)CO)C(=O)c2cc(NC(=O)NC3CCCCC3)ccc2O1	x	x	0
COc1ccc(S(=O)(=O)Nc2ccc3c(c2)CC(=O)N([C@@H](C)CO)C[C@H](C)[C@@H](CN(C)Cc2ccc(C(=O)Nc4ccccc4N)cc2)O3)cc1	58*	2	0
C[C@@H]1CN([C@H](C)CO)C(=O)Cc2cc(NS(=O)(=O)c3ccc(Cl)cc3)ccc2O[C@H]1CN(C)Cc1ccc(C(=O)Nc2ccccc2N)cc1	69*	5	x
O=C(O)CCCCCCC(=O)NN=C1CCCC1	-14	0	1
C[C@H]1CN([C@@H](C)CO)C(=O)c2cc(NC(=O)NC3CCCCC3)ccc2O[C@@H]1CN(C)Cc1ccc2c(c1)OCO2	-5	-8	1
C[C@@H]1CCCCO[C@H](CN(C)C(=O)Nc2ccc(F)cc2)[C@H](C)CN([C@H](C)CO)C(=O)c2cc(NS(=O)(=O)c3ccc(Cl)cc3)ccc2O1	x	x	1
C[C@H](CO)N1C[C@H](C)[C@@H](CN(C)CC2CC2)Oc2c(NC(=O)CCCCCC(=O)Nc3ccccc3N)cccc2C1=O	72*	6	0
O=C(CCCCC(=O)N/N=C/c1c(O)ccc2ccccc12)NO	-4	132*	0
COc1ccc(NC(=O)Nc2ccc3c(c2)CC(=O)N([C@H](C)CO)C[C@H](C)[C@H](CN(C)S(=O)(=O)c2ccc(C)cc2)O3)cc1	8	-11	0
C[C@H](CO)N1C[C@H](C)[C@H](CN(C)Cc2ccncc2)Oc2ncc(-c3cccc(C(F)(F)F)c3)cc2C1=O	46	x	0
COC(=O)CCCCCCC(=O)N/N=C/[C@H](O)[C@H](O)[C@@H](O)[C@@H](O)CO	-10	-9	0
CCCC(O)C#Cc1cnc2c(c1)C(=O)N([C@H](C)CO)C[C@H](C)[C@H](CN(C)S(=O)(=O)c1cccs1)O2 (stereo not given in full)	12	x	1
CNC[C@@H]1OCCCC[C@H](C)Oc2ccc(NC(=O)Nc3ccc(C(F)(F)F)cc3)cc2C(=O)N([C@H](C)CO)C[C@@H]1C	x	x	-1
O=C(NCc1nc2ccccc2[nH]1)C1=C[C@@H](c2coc3ccccc3c2=O)C[C@@H](OCc2ccc(CO)cc2)O1	x	x	-1
O=C(CCCCC(=O)NN=C1CCCCCC1)NO	3	2	0
COc1ccc(CN(C)C[C@@H]2OCCCC[C@H](C)Oc3ccc(NC(=O)Nc4ccc(C(F)(F)F)cc4)cc3C(=O)N([C@@H](C)CO)C[C@H]2C)cc1	x	x	1
O=C(NO)c1ccc(C(=O)N/N=C/c2c[nH]c3ccccc23)cc1	-3	8	x
C[C@H](CO)N1C[C@H](C)[C@H](CN(C)Cc2ccc3c(c2)OCO3)Oc2ccc(NC(=O)NC3CCCCC3)cc2C1=O	56*	x	0
C[C@H](CO)N1C[C@H](C)[C@H](CN(C)S(=O)(=O)c2ccc(Cl)cc2)Oc2c(NC(=O)CCCCCC(=O)Nc3ccccc3N)cccc2C1=O	74*	10	1
C[C@@H]1CN([C@H](C)CO)C(=O)c2cc(NC(=O)Cc3cn(C)c4ccccc34)ccc2O[C@@H]1CN(C)Cc1ccccc1	17	3	x
Cc1noc(C)c1S(=O)(=O)Nc1ccc2c(c1)CC(=O)N([C@@H](C)CO)C[C@H](C)[C@@H](CN(C)Cc1ccc(C(F)(F)F)cc1)O2	61*	0	x
Cc1ccc(S(=O)(=O)Nc2ccc3c(c2)C(=O)N([C@H](C)CO)C[C@H](C)[C@@H](CN(C)C(=O)Nc2ccc(C(F)(F)F)cc2)OCCCC[C@@H](C)O3)cc1	75*	-16	0
O=C(CCCCCCC(=O)Nc1ccccc1O)N/N=C/c1ccccc1	x	x	0
C[C@@H]1CN([C@@H](C)CO)C(=O)c2cccc(NC(=O)c3ccc(-c4nccs4)cc3)c2O[C@@H]1CN(C)Cc1ccc(C(F)(F)F)cc1	70*	-65	1
C[C@@H]1CN([C@@H](C)CO)C(=O)Cc2cc(NC(=O)Nc3ccc(F)cc3)ccc2O[C@H]1CN(C)Cc1ccc(Cl)c(Cl)c1	x	x	1
C[C@H](CO)N1C[C@H](C)[C@@H](CN(C)S(=O)(=O)c2ccc(F)cc2)Oc2c(NC(=O)Nc3ccc(C(F)(F)F)cc3)cccc2C1=O	57*	-33	2
